# Results from different studies.
# Lines come from different studies, so protocols differ.
# Target: Calcium/calmodulin-dependent protein kinase type 1 (CAMK1, Homo sapiens, UniProt Q14012)
Structure (SMILES),observed,mode,technique,tested at,setting,endpoint,result
COc1ccc2oc(-c3ccc4nc(N)oc4c3)c/c(=N\c3ccccc3NC(=O)CCN)c2c1,binding,,,1 µM,,remaining binding,70%
C[C@H]1CC[C@H](n2c3cnccc3c3cnc(Nc4ccc5c(n4)CCN(C(=O)CO)C5)nc32)CC1,cell-free assay,,,1 µM,,remaining signal,45%
C=CC(=O)N1CCC([C@@H]2CCNc3c(C(N)=O)c(-c4ccc(Oc5ccccc5)cc4)nn32)CC1,enzyme activity,inhibitor,,1 µM,,inhibition,7%
C1=C/COCc2cc(ccc2OCCN2CCCC2)Nc2nccc(n2)-c2cccc(c2)COC/1,binding,,,0.1 µM,,remaining binding,65%
Cc1ccc(NC(=O)c2ccnc(C(F)(F)F)c2)cc1-c1cc(OCCO)nc(N2CCOCC2)c1,binding,,,1 µM,,remaining binding,100%
Cc1cc(O)c(-c2ccc([C@@H](C)CN(C)C)cc2)c2c1[nH]c(=O)c1sccc12,cell-free assay,inhibitor,,0.1 µM,lysate,inhibition,2.27%
CCCCC(=O)Nc1ccc(-c2ccc3ncn(CCC)c(=O)c3c2)cn1,binding,,competition with immobilised ligand,0.5 µM,,remaining binding,88%
CC#CC(=O)N1CCC[C@H]1c1nc(-c2ccc(C(=O)Nc3ccccn3)cc2)c2c(N)nccn12,enzyme activity,inhibitor,,1 µM,,inhibition,26%
